This is an account of results in ChEMBL document CHEMBL1944542, “Coumarin polysulfides inhibit cell growth and induce apoptosis in HCT116 colon cancer cells” (2012).

The test system of test [1] is HCT-116. Briefly: Cytotoxicity against human HCT116 cells expressing p53 assessed as reduction in cell viability at 50 uM from 24 to 48 hrs by MTT assay. The format is functional, cell-based. The procedure, abridged: (§1)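 p53-positive HCT116 cells kept in McCoy's 5A with 10% FCS at 37 °C and 5% CO2. Seeded at 1 x 10^4 per well and incubated overnight. Treated at 12.5–200 µM, DMSO-dissolved, for 8, 24 or 48 h, with 0.05% DMSO control. MTT (5 mg/ml) added for the final 1 h at 37 °C. Formazan dissolved in SDS/DMSO/acetic acid and absorbance read at 595 nm. Means ± SD, n = 3.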
Background: Formazan colour is commonly taken as a measure of viable cells.

The subject of test [2] is HCT-116. Nature of the test: Cell cycle arrest in human HCT116 cells assessed as accumulation at subG1 phase at 50 uM after 24 hrs using propidium iodide staining by cytofluorometry (reference value: 1.8%). The format is functional.
The target in test [3] is T1, M-phase inducer phosphatase 3 (Homo sapiens) (UniProt P30307).
T1 sequence (whole entry): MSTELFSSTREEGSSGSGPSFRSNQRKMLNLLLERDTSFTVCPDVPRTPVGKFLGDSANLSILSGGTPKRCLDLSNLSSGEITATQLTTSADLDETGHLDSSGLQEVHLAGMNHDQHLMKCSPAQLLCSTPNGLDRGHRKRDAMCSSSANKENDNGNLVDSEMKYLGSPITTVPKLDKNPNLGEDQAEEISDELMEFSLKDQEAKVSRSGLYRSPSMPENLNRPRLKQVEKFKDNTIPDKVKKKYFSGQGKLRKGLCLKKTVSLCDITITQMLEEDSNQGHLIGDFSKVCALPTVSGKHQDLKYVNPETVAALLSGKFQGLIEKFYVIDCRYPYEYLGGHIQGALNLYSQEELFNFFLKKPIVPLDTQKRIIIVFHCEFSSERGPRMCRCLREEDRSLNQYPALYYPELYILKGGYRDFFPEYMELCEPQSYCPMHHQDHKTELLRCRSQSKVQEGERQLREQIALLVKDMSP
Briefly: Inhibition of recombinant human GST-tagged cdc25C phosphatase activity using 3-O-methyl fluorescein phosphate at 100 uM. Put shortly:
(§2)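 Test concentration 100 µM. Fluorescence (ex 475 / em 510 nm) read every 20 min for 2 h at 30 °C. Residual activity expressed relative to DMSO set at 100%.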

In test [4] the test system is HCT-116. Nature of the test: Cell cycle arrest in human HCT116 cells assessed as accumulation at G1 phase at 25 uM after 24 hrs using propidium iodide staining by cytofluorometry (reference value: 62.34%). The format is functional.
For test [5], the system named is HCT-116. Briefly: Cytotoxicity against human HCT116 cells expressing p53 assessed as reduction in cell viability at 100 to 200 uM after 24 hrs by MTT assay. The format is functional, cell-based. The procedure, abridged:
as §1

In test [6] the test system is HCT-116. Nature of the test: Induction of apoptosis in human HCT116 cells assessed as PARP cleavage at 50 uM from 24 to 72 hrs by Western blotting. The format is functional, cell-based. Put shortly: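 HCT116 cells exposed to 50 µM for 24, 48 and 72 h, with 0.05% DMSO control. RIPA lysates (75 µg) run on 7.5% SDS-PAGE and transferred to PVDF. Anti-PARP blot, with nucleolin as loading control. Cleavage read as the 116 kDa band converting to 89 kDa.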
On the technique in general: A western blot detects proteins with antibodies after separation by electrophoresis.

For test [7], the system named is HCT-116. Briefly: Induction of apoptosis in human HCT116 cells assessed as increase in bax level by Western blotting. The format is functional, cell-based. As to conditions: TDE = time-dependent effect. The procedure, abridged:
(§3)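 HCT116 cells left untreated or exposed for 0.5–24 h. 50 µg protein separated on 12.5% SDS-PAGE and transferred to PVDF. bcl-2, bax or cytochrome c antibodies applied at 1:1000 overnight at 4 °C, with GAPDH loading control. For cytochrome c, cytosolic extracts were made by snap-freezing PBS-resuspended cells and clearing at 12500×g.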

The test system of test [8] is HCT-116. Nature of the test: Induction of apoptosis in human HCT116 cells assessed as decrease in bcl-2 level by Western blotting. The format is functional, cell-based. Particulars: TDE = time-dependent effect. Put shortly: as §3
For test [9], the system named is HCT-116. Briefly: Cell cycle arrest in human HCT116 cells assessed as accumulation at S phase at 25 uM after 24 hrs using propidium iodide staining by cytofluorometry (reference value: 4.91%). The format is functional.
Test [10] relates to HCT-116. Nature of the test: Cytotoxicity against human HCT116 cells expressing p53 assessed as reduction in cell viability after 24 hrs by MTT assay. The format is functional, cell-based. Put shortly:
as §1

For test [11], the system named is HCT-116. Nature of the test: Induction of apoptosis in human HCT116 cells assessed as increase in caspase 3/7 activation at 50 uM from 24 to 48 hrs by Western blotting. The format is functional, cell-based. The procedure, abridged:
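HCT116 cells treated with 0 or 50 µM for 24 and 48 h. Lysed on ice in Tris/MgCl2/NP-40/DTT buffer. Separated on 12.5% SDS-PAGE and probed with caspase 3 antibody for full-length protein and cleavage products. Representative of at least 3 blots.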

Test [12] relates to HCT-116. Briefly: Cell cycle arrest in human HCT116 cells assessed as accumulation at G1 phase at 50 uM after 24 hrs using propidium iodide staining by cytofluorometry (reference value: 62.34%). The format is functional.
The test system of test [13] is HCT-116. Briefly: Cell cycle arrest in human HCT116 cells assessed as accumulation at G2/M phase at 25 uM after 24 hrs using propidium iodide staining by cytofluorometry (reference value: 23.45%). The format is functional.
Test [14] concerns HCT-116. Briefly: Induction of apoptosis in human HCT116 cells assessed as increase in release of cytochrome C into cytosol by Western blotting. The format is functional, cell-based. The procedure, abridged:
as §3

In test [15] the test system is HCT-116. Nature of the test: Cell cycle arrest in human HCT116 cells assessed as accumulation at G2/M phase at 50 uM after 24 hrs using propidium iodide staining by cytofluorometry (reference value: 23.45%). The format is functional.
For test [16], the target named is T2, M-phase inducer phosphatase 1 (Homo sapiens) (UniProt P30304).
T2 sequence (whole entry): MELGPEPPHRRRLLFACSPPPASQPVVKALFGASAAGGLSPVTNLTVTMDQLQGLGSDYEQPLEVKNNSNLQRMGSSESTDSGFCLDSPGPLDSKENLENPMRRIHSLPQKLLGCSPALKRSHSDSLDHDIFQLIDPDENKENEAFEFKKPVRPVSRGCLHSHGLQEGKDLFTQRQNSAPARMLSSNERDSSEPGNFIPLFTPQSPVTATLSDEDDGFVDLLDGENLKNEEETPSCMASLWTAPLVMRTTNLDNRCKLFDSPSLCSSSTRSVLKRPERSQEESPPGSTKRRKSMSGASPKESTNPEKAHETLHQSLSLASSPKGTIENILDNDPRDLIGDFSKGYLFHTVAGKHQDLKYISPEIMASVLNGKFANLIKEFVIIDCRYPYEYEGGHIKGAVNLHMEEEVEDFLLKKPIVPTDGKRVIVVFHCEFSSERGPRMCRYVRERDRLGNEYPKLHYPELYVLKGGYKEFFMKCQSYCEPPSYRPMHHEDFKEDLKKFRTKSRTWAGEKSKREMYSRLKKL
Nature of the test: Inhibition of recombinant human GST-tagged cdc25A phosphatase activity using 3-O-methyl fluorescein phosphate at 100 uM. The procedure, abridged:
as §2

Test [17] concerns HCT-116. Briefly: Induction of apoptosis in human HCT116 cells assessed as decrease in cdc25C level at 50 uM by Western blotting. The format is functional, cell-based. As to conditions: TDE = time-dependent effect.
For test [18], the system named is HCT-116. Nature of the test: Cytotoxicity against human HCT116 cells expressing p53 assessed as reduction in cell viability at 50 uM after 24 hrs by MTT assay. The format is functional. The procedure, abridged:
as §1

Test [19] relates to HCT-116. Nature of the test: Induction of apoptosis in human HCT116 cells assessed as increase in gammaH2AX level at 50 uM from 24 to 72 hrs by Western blotting. The format is functional, cell-based.
Test [20] relates to HCT-116. Briefly: Cytotoxicity against human HCT116 cells expressing p53 assessed as reduction in cell viability at 25 uM after 24 hrs by MTT assay. The format is functional. Put shortly:
as §1

The test system of test [21] is HCT-116. Briefly: Induction of apoptosis in human HCT116 cells assessed as increase in p53 level at 50 uM from 8 to 48 hrs by Western blotting. The format is functional, cell-based. The procedure, abridged: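 HCT116 cells exposed to 50 µM for 8, 24 and 48 h, with 0.05% DMSO control. Lysates run on SDS-PAGE and blotted with anti-p53 (DO-1) at 1:1000 for 1 h at room temperature. GAPDH used as loading control.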

Test [22] has as its system HCT-116. Briefly: Cytotoxicity against human HCT116 cells expressing p53 assessed as reduction in cell viability at 50 uM by MTT assay. The format is functional, cell-based. Particulars: TDE = time-dependent effect. Put shortly: as §1
The test system of test [23] is HCT-116. Nature of the test: Cytotoxicity against human HCT116 cells expressing p53 assessed as cell viability at 50 uM after 48 hrs by MTT assay. The format is functional. As to conditions: HCT-116, 48 h, read-out: Activity. Put shortly:
as §1

Test [24] concerns HCT-116. Briefly: Cell cycle arrest in human HCT116 cells assessed as accumulation at subG1 phase at 25 uM after 24 hrs using propidium iodide staining by cytofluorometry (reference value: 1.8%). The format is functional.
Test [25] deals with HCT-116. Briefly: Induction of apoptosis in NAC treated human HCT116 cells assessed as PARP cleavage at 50 uM treated 0.5 hrs before NAC challenge measured after 24 to 72 hrs by Western blotting. The format is functional, cell-based. Put shortly: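 HCT116 cells pretreated with 5 mM NAC (water stock) for 0.5 h, then exposed to 50 µM for 24, 48 and 72 h. Cells lysed in RIPA with protease inhibitors. 75 µg protein run on 7.5% SDS-PAGE and blotted to PVDF. PARP probed at 1:1000 overnight at 4 °C. Nucleolin or GAPDH used as loading control.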

Test [26] deals with HCT-116. Briefly: Cell cycle arrest in human HCT116 cells assessed as accumulation at S phase at 50 uM after 24 hrs using propidium iodide staining by cytofluorometry (reference value: 4.91%). The format is functional.
Test [27] concerns HCT-116. Briefly: Induction of apoptosis in human HCT116 cells assessed as PARP cleavage at 50 uM from 24 to 48 hrs by Western blotting. The format is functional, cell-based. Put shortly:
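HCT116 cells (McCoy's 5A, 10% FCS, 37 °C, 5% CO2) exposed to 50 µM compound (DMSO stock; 0.05% DMSO control) for 24, 48 and 72 h. Total extract in RIPA buffer with protease inhibitors, 75 µg protein run on 7.5% SDS-PAGE, blotted to PVDF. Anti-PARP 1:1000 overnight at 4 °C. 116 kDa full-length and 89 kDa cleaved bands scored. Nucleolin as loading control.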

The subject of test [28] is LNCaP. Briefly: Induction of apoptosis in human LNCAP cells assessed as increase in caspase 3/7 activation at 20 ug/ml after 24 hrs by Western blotting. The format is functional, cell-based. Put shortly:
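LNCaP cells grown in RPMI 1640 with 10% FCS, then treated with 20 µg/ml doxorubicin (water stock) for 24 h or left untreated. Lysates run on 12.5% SDS-PAGE and probed for full-length and cleaved caspase 3.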

The structures appear in SMILES notation. Active and inactive are the calls of the source. No cut-off for these calls is given here.

On to `C=CCSSSSCC=C`, for which the result in test [1] was Active.
`COc1ccc2c(CSSSCc3cc(=O)oc4cc(OC)ccc34)cc(=O)oc2c1`: the Activity is 10.43% in test [2]; 14.33% in [4]; “tde” in test [7]; “tde” in test [8]; 4.61% in test [9]; “Dose-dependent effect” in test [10]. The Activity was 13.59% in [12]; 66.07% in test [13]; 63.19% in [15]; “tde” in test [17]; 50% in [18]; 22% in test [20]. For the same compound, the Activity entry in test [22] is “tde”; in [24] it was 12.28%; in test [26] it was 3.9%. Besides, the inhibition result in test [3] and in [16] was “Active” each time. In addition, the outcome in [5], in test [6], in test [11], in test [14], in test [19] and in test [21] was Active. Also, the viability at 50 µM in test [23] stood at 20%. Besides, the result in test [25] was inactive.
For `COc1cc(N(C)C)cc(CN(C)CCc2ccc([N+](=O)[O-])cc2)c1O`, the inhibition result in test [3] and in [16] was “Active” in each case.
With `C=CCSSCC=C`, the result in test [1] and in test [27] was Active.
For the compound `COc1cccc2c1C(=O)c1c(O)c3c(c(O)c1C2=O)C[C@@](O)(C(=O)CO)C[C@@H]3O[C@H]1C[C@H](N)[C@H](O)[C@H](C)O1`, the result in test [28] was Active.
Turning to `COc1ccc2c(CSSCc3cc(=O)oc4cc(OC)ccc34)cc(=O)oc2c1`, the result in test [1], in test [5], in test [6], in [27], in test [19] and in test [21] was Active. In addition, the inhibition entry in test [3] and in [16] was “Active” each time. The Activity entry is “Dose-dependent effect” in [10], 50% in test [18], 30% in [20] and “tde” in test [22]. Moreover, the viability at 50 µM in test [23] is 20%.
